In ChEMBL document CHEMBL4428045, “Antioxidant properties of thio-caffeine derivatives: Identification of the newly synthesized 8-[(pyrrolidin-1-ylcarbonothioyl)sulfanyl]caffeine as antioxidant and highly potent cytoprotective agent” (Bioorg Med Chem Lett, 2016):
Active and inactive are the calls of the source. The rule behind the calls is not given here.

Tests used:
[1] = Antioxidant activity assessed as DPPH radical scavenging activity at 0.025 to 0.1 mg/ml incubated for 30 mins in dark by spectrophotometric analysis; assay type: functional
[2] = Induction of hemolysis in human erythrocytes assessed as effect on osmotic resistance at 0.1 mg/ml incubated for 60 mins by erythrocyte osmotic fragility assay; assay type: cell-based; conditions: 1 h
Summary of the method: (§1)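 After 60 min of compound treatment, RBC osmotic resistance was expressed as %NaCl and compared with untreated control cells (p < 0.05).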

[3] = Metal chelating activity of the compound assessed as inhibition of Fe2+-ferrozine complex formation incubated for 10 mins by spectrophotometric analysis; assay type: functional
Erythrocyte [4] = assay: Cytoprotection against AAPH-induced haemolysis in human erythrocytes at 0.01 to 1 mg/l pre-incubated for 20 mins before 60 mM AAPH addition for 4 hrs by spectrophotometric analysis; assay type: functional; conditions: in the assay text read “0.025 to 0.1 mg/ml” for “0.01 to 1 mg/l”
Summary of the method: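 Human erythrocytes (RBCs) pre-incubated 20 min with compound or the standards Trolox and BHT, then challenged with 60 mM AAPH to induce free-radical haemolysis. Data are means SD (n = 4), with significance set at p < 0.05.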

[5] = Hemolytic activity in human erythrocytes at 0.1 mg/ml incubated for 60 mins by spectrophotometric analysis; assay type: ADME, cell-based, Erythrocyte; conditions: read-out: Activity
Summary of the method: (§2)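 RBCs were incubated with compound for 60 min. Haemolysis below 5% was taken as not significant.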

Erythrocyte [6] = assay: Hemolytic activity in human erythrocytes assessed as change in cell shape by measuring discocytes level at 0.1 mg/ml incubated for 60 mins by […]; assay type: ADME, cell-based; conditions: 1 h
[7] = Antioxidant activity assessed as DPPH radical scavenging activity at 0.1 mg/ml incubated for 30 mins in dark by spectrophotometric analysis relative to BHT; assay type: functional
[8] = Antioxidant activity assessed as ferric ion reducing activity using Fe3+(CN-)6 at 0.025 to 0.1 mg/ml incubated for 20 mins by spectrophotometric analysis relative to trolox; assay type: functional; set-up: scale not given: the % may be the effect or the level left
[9] = Antioxidant activity assessed as ferric ion reducing activity using Fe3+(CN-)6 at 0.025 to 0.1 mg/ml incubated for 20 mins by spectrophotometric analysis relative to BHT; assay type: functional
[10] = Antioxidant activity assessed as DPPH radical scavenging activity at 0.1 mg/ml incubated for 30 mins in dark by spectrophotometric analysis relative to trolox; assay type: functional
[11] = Hemolytic activity in human erythrocytes at 0.025 mg/ml incubated for 60 mins by spectrophotometric analysis; assay type: ADME, cell-based, Erythrocyte; conditions: read-out: Activity; summary of the method: as §2
[12] = Induction of hemolysis in human erythrocytes assessed as change in RBC shape by measuring echinocytes and spherocytes level at 0.1 mg/ml preincubated for 60 mins followed by AAPH induction measured after 4 hrs by […]; assay type: cell-based
[13] = Hemolytic activity in human erythrocytes at 0.05 mg/ml incubated for 60 mins by spectrophotometric analysis; assay type: ADME, cell-based, Erythrocyte; conditions: read-out: Activity; summary of the method: as §2
Erythrocyte [14] = assay: Hemolytic activity in human erythrocytes assessed as echinocytes/spherocytes formation incubated for 60 mins by microscopic analysis; assay type: ADME, cell-based; conditions: 1 h
Summary of the method: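 RBCs were incubated with compound for 60 min, and cell morphology was then assessed by optical microscopy for echinocytes, spherocytes and RBC ghosts.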

[15] = Induction of hemolysis in human erythrocytes assessed as reduction in osmotic resistance at 0.1 mg/ml incubated for 60 mins by erythrocyte osmotic fragility assay relative to NaCl (reference value: 0.451%); assay type: cell-based; set-up: scale not given: the % may be the effect or the level left; conditions: 1 h; summary of the method: as §1
[16] = Antioxidant activity assessed as ferric ion reducing activity using Fe3+(CN-)6 at 0.1 mg/ml incubated for 20 mins by spectrophotometric analysis relative to trolox; assay type: functional; set-up: scale not given: the % may be the effect or the level left
[17] = Antioxidant activity assessed as ferric ion reducing activity using Fe3+(CN-)6 incubated for 20 mins by spectrophotometric analysis; assay type: functional
[18] = Antioxidant activity assessed as DPPH radical scavenging activity incubated for 30 mins in dark by spectrophotometric analysis; assay type: functional
[19] = Antioxidant activity assessed as ferric ion reducing activity using Fe3+(CN-)6 at 0.1 mg/ml incubated for 20 mins by spectrophotometric analysis relative to BHT; assay type: functional

For `Cn1c(=O)c2c(ncn2C)n(C)c1=O` [CAFFEINE], the Activity [1] was < 10%, the Activity [2] was “Non-Toxic” and the Activity [3] was “inactive”. The Activity (Erythrocyte [4]) was 10%, the hemolysis at 1 h, 0.1 mg/ml [5] was 0 to 5% and the Activity (Erythrocyte [6]) was “Non-Toxic”.
In the case of `CC(C)Sc1nc2c(c(=O)n(C)c(=O)n2C)n1C`, the Activity [2] is reported as “Non-Toxic”, the Activity [7] is reported as “Active” and the Activity [8] is reported as 38%. For the same molecule, the Activity [3] was “inactive”, the Activity (Erythrocyte [4]) was 10% and the hemolysis at 1 h, 0.1 mg/ml [5] was 0 to 5%. For the same molecule, the Activity [9] was “Active”, the Activity (Erythrocyte [6]) was “Non-Toxic” and the Activity [10] was 34%.
With `Cc1c(C)c2c(c(C)c1O)CCC(C)(C(=O)O)O2` (centres undefined) the Activity (Erythrocyte [4]) was “Active”.
With `Cn1c(=O)c2c(nc(Sc3ccccc3)n2C)n(C)c1=O` the hemolysis at 1 h, 0.025 mg/ml [11] was < 5%, the Activity [1] was < 10% and the Activity [2] was “Toxic”. For the same molecule, the Activity [3] was “inactive”, the Activity (Erythrocyte [4]) was “inactive” and the Activity [12] was “Toxic”. For the same molecule, the hemolysis at 1 h, 0.05 mg/ml [13] was 26.9%, the Activity (Erythrocyte [14]) was “Toxic” and the hemolysis at 1 h, 0.1 mg/ml [5] was 57.2%. The Activity [15] was 0.488%.
In the case of `Cn1c(=O)c2c(nc(SC(C)(C)C)n2C)n(C)c1=O`, the Activity [1] is reported as < 10%, the Activity [2] is reported as “Non-Toxic” and the Activity [3] is reported as “inactive”. For the same molecule, the Activity (Erythrocyte [4]) was “inactive”, the hemolysis at 1 h, 0.1 mg/ml [5] was 0 to 5% and the Activity (Erythrocyte [6]) was “Non-Toxic”.
In the case of `Cn1c(=S)c2c(ncn2C)n(C)c1=S`, the Activity [1] is reported as < 10%, the Activity [2] is reported as “Non-Toxic” and the Activity [3] is reported as “inactive”. For the same molecule, the Activity (Erythrocyte [4]) was “Active”, the hemolysis at 1 h, 0.1 mg/ml [5] was 0 to 5% and the Activity (Erythrocyte [6]) was “Non-Toxic”.
In the case of `CSc1nc2c(c(=O)n(C)c(=O)n2C)n1C`, the Activity [1] is reported as < 10%, the Activity [2] is reported as “Non-Toxic” and the Activity [3] is reported as “inactive”. The Activity (Erythrocyte [4]) was 10%, the hemolysis at 1 h, 0.1 mg/ml [5] was 0 to 5% and the Activity (Erythrocyte [6]) was “Non-Toxic”.
In the case of `Cn1c(=S)c2c(ncn2C)n(C)c1=O`, the Activity [1] is reported as < 10%, the Activity [2] is reported as “Non-Toxic” and the Activity [3] is reported as “inactive”. The Activity (Erythrocyte [4]) was “Active”, the hemolysis at 1 h, 0.1 mg/ml [5] was 0 to 5% and the Activity (Erythrocyte [6]) was “Non-Toxic”.
For `CCSc1nc2c(c(=O)n(C)c(=O)n2C)n1C`, the Activity [1] was < 10%, the Activity [2] was “Non-Toxic” and the Activity [3] was “inactive”. The Activity (Erythrocyte [4]) was 10%, the hemolysis at 1 h, 0.1 mg/ml [5] was 0 to 5% and the Activity (Erythrocyte [6]) was “Non-Toxic”.
For `Cn1c(=O)c2c(nc(SC(=S)N3CCCC3)n2C)n(C)c1=O`, the Activity [2] was “Non-Toxic”, the Activity [3] was “inactive” and the Activity (Erythrocyte [4]) was “Active”. The Activity [16] was 65%, the Activity [17] was “Dose-dependent effect” and the Activity [18] was “Dose-dependent effect”. For the same molecule, the hemolysis at 1 h, 0.1 mg/ml [5] was 0 to 5%, the Activity [19] was “Active” and the Activity (Erythrocyte [6]) was “Non-Toxic”. It also gave an Activity [10] of 67%.
For `Cc1cc(C(C)(C)C)c(O)c(C(C)(C)C)c1`, the Activity [17] was “Active” and the Activity [10] was “Active”.
With `CCCSc1nc2c(c(=O)n(C)c(=O)n2C)n1C` the Activity [1] was < 10%, the Activity [2] was “Non-Toxic” and the Activity [3] was “inactive”. For the same molecule, the Activity (Erythrocyte [4]) was “inactive”, the hemolysis at 1 h, 0.1 mg/ml [5] was 0 to 5% and the Activity (Erythrocyte [6]) was “Non-Toxic”.
